Test results reported in publication PMC10278071 (ACS Chemical Biology, 2023).
Like-named read-outs stand apart in the source and are kept apart here.

Assays:
C4–2 cells [1] = experiment: C4–2 cell growth with harmine and bicalutamide; assay type: cell-based, human; details: bicalutamide 10 μM, harmine 7 μM, alone or combined, after 6–8 days
DU145 cells = experiment: Quantitative real-time PCR of hypermethylated genes; assay type: cell-based, human; details: DU145, 10 μM, 16 h, normalized to 18S rRNA
Summary of the method: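 DU145 cells (RPMI 1640, 10% FBS) treated with test compound at 0 or 10 μM for 16 h. Total RNA extracted with TRIzol and DNase-treated; 5 μg reverse-transcribed. SYBR Green qPCR with two-step cycling. Expression normalized to 18S rRNA, reported as fold change versus untreated cells. Student's t-test between groups.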

C4–2 cells [2] = experiment: Annexin V and PI staining flow cytometry apoptosis assay; assay type: cell-based, human; details: 24 h
Summary of the method: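 C4–2 cells starved 24 h, then exposed 24 h in serum-free medium to test compound at 0, 50 or 100 μM. Cells washed twice in ice-cold PBS and resuspended at 2 × 10^6 cells/mL in binding buffer (10 mM HEPES pH 7.4, 150 mM NaCl, 2.5 mM CaCl2). Stained with APC-annexin V plus PI, then analysed by flow cytometry with compensation for spectral overlap.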

murine DNMT3a = details: read-out: IC50 murine DNMT3a; library screening; cited from earlier work
[3] = target: acetylcholine esterase (AChE); details: read-out: IC50 AChE; cited from earlier work
DNMT3B-3L complex [4] = target: T1, DNMT3B-3L complex (Homo sapiens, UniProt Q9UBC3); experiment: Inhibition kinetics assay; assay type: biochemical; details: for mode of inhibition versus SAM (Lineweaver–Burk): constant Vmax, increased Km upon inhibitor binding
Cdk2/cyclin A = details: read-out: IC50 Cdk2/cyclin A; cited from earlier work
DNMT3B-3L complex [5] = target: T1, DNMT3B-3L complex; experiment: Intrinsic tryptophan fluorescence spectroscopy titration; assay type: binding
Summary of the method: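 His-tagged DNMT3B (571–853) and DNMT3L (179–379), co-lysed from E. coli Rosetta2(DE3)pLysS and tag-cleaved, 1 μM complex. Titrated with test compound 0–80 μM at 25 °C. Excitation 280 nm, emission 300–450 nm, slit 5 nm. Buffer titrations subtracted as background. Intensity change fitted by nonlinear one-site specific binding. Three independent experiments.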

DNMT3B-3L = DNMT3B-3L (Homo sapiens, UniProt Q9UBC3); experiment: Isothermal titration calorimetry; assay type: binding
Summary of the method: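 Purified DNMT3B-3L complex at 0.02 mM in 20 mM Tris-HCl pH 8.0, 100 mM NaCl, 0.2 mM TCEP. Titrated with 7 μL injections of 0.52 mM test compound. Ligand-into-buffer heat subtracted. Independent binding model fitted to give n, Kd, ΔH and ΔS. Triplicate.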

Cdk1/cyclin B = details: read-out: IC50 Cdk1/cyclin B; cited from earlier work
C4–2 cells [6] = experiment: Western blot of caspase-3 and Bcl-2 after harmine treatment; assay type: cell-based, human; details: 50 and 100 μM harmine, 24 h, serum-free
DYRK1A = details: read-out: IC50 DYRK1A; cited from earlier work
Cdk5/p25 = details: read-out: IC50 Cdk5/p25; cited from earlier work
DNMT3B = details: read-out: IC50 DNMT3B; cited from earlier work
DNMT1 = details: cited from earlier work
DNMT3A [7] = details: read-out: IC50 DNMT3A; cited from earlier work
DNMT3A [8] = details: read-out: IC50 DNMT3A; cited from earlier work; remark: listed apart in the source
human DNMT1 = details: read-out: IC50 human DNMT1; cited from earlier work

**Q.** With `CC(O)(CS(=O)(=O)c1ccc(F)cc1)C(=O)Nc1ccc(C#N)c(C(F)(F)F)c1` (stereo not drawn) [bicalutamide] as the compound, how does the “reduction of number of viable cells / cell proliferation” value (C4–2 cells [1]) read?
**A.** 17%

**Q.** What does the source list for `COc1ccc2c(c1)[nH]c1c(C)nccc12` [harmine]?
**A.** mRNA levels of DNMT3A and DNMT3B genes (DU145 cells): did not result in significant changes; reduction of number of viable cells / cell proliferation (C4–2 cells [1]): 40%; cell apoptosis (Annexin V and PI staining) (C4–2 cells [2]; 0, 50, 100 μM harmine): induced cell apoptosis; concentration inducing C4–2 cell death (C4–2 cells [2]; from western blot and flow cytometry): […]; IC50 (murine DNMT3a): 2.3 µM; IC50 [3]: 9.05 µM; mode of inhibition versus SAM (Lineweaver–Burk) (DNMT3B-3L complex [4]): competitive inhibitors; IC50 (Cdk2/cyclin A): 33 µM; Kd (DNMT3B-3L complex [5]): 3.48 ± 1.95 µM; Kd (DNMT3B-3L): 3.35 ± 0.3 µM; ΔG, ITC (DNMT3B-3L; 25 °C, mean ± SD, n=3): […]; IC50 (Cdk1/cyclin B): 17 µM; Bcl-2 protein levels (C4–2 cells [6]): decreased Bcl-2 protein levels; levels of cleaved caspase-3 (C4–2 cells [6]): increased the levels of cleaved caspase-3; IC50 (DYRK1A): […]; IC50 (Cdk5/p25): 20 µM

**Q.** What does the source list for `Oc1ccc(/C=C/c2cc(O)cc(O)c2)cc1` [resveratrol]?
**A.** IC50 (DNMT3B): 65 µM; inhibitory activity on DNMT1 (DNMT1): no inhibitory activity; Ki (DNMT3B-3L complex [4]): 23.6 ± 4.17 µM; mode of inhibition versus SAM (Lineweaver–Burk) (DNMT3B-3L complex [4]): competitive inhibitors; IC50 (DNMT3A [7]): 105 µM

**Q.** Which results are given for `Nc1ncnc2c1ncn2[C@@H]1O[C@H](C[C@@H](N)CC[C@H](N)C(=O)O)[C@@H](O)[C@H]1O` [sinefungin]?
**A.** IC50 (DNMT3A [8]): 1.8 µM; IC50 (human DNMT1): […]
